In ChEMBL document CHEMBL1141156, “Mapping antimalarial pharmacophores as a useful tool for the rapid discovery of drugs effective in vivo: design, construction, characterization, and pharmacology of metaquine” (2005):

What was measured:
[1] = Binding constant dissolved in DMSO against hematin receptor at pH 7.4 (HEPES Buffer) upon incubation at 30 degree C
Outline: (§1)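 Hemin from 1.2 mM DMSO stock diluted to ~12 μM in 40% aqueous DMSO, 0.02 M HEPES, apparent pH 7.4–7.5 (monomeric hematin). Drug serial dilutions mixed with heme in microplate wells, 30 min incubation at the stated temperature, absorbance at 405 nm (Soret). Reference wells without heme subtract drug absorbance. Triplicate readings; log K by nonlinear least-squares fit, 1:1 heme–drug model.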

[2] = Binding constant dissolved in DMSO against hematin receptor at pH 7.4 (HEPES Buffer) upon incubation at 42 degree C; outline: as §1
Plasmodium falciparum = test: In vitro inhibition of Plasmodium falciparum K1; type: functional
Outline: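 Synchronized, mostly ring-stage P. falciparum K1 at 1.0% parasitemia in RPMI 1640 with 25 mM HEPES pH 7.4 and 32 mM NaHCO3. Drug from DMSO stock, final DMSO ≤0.01%. Culture 24 h at 37 °C under 17% O2/3% CO2/80% N2, then 18–24 h with [3H]hypoxanthine. Incorporation counted by scintillation after filter harvest; IC50 reported.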

[3] = Dose (diphosphate) present in DMSO required to inhibit Plasmodium berghei N/13 infected mice (Mus musculus) administered subcutaneously 3-4 hr after infection on day 1 and then twice daily on days 2 and 3; type: functional; settings: sc, read-out: ID50 (the source's name)
Outline: (§2)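 MF1 mice inoculated iv with 2×10^7 P. berghei N/13 parasitized erythrocytes. Drug given sc as five injections over 72 h in olive oil/DMSO (96:4) or saline/DMSO (96:4). Parasitemia read at 72 h on Leishman-stained tail blood smears, 4–8 mice per dose, 2–8 dose levels. ID50 is the dose giving 50% inhibition versus concurrent vehicle-treated mice.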

[4] = Binding constant dissolved in DMSO against hematin receptor at pH 7.4 (HEPES Buffer) upon incubation at 37 degree C; outline: as §1
[5] = Dose (dihydrochloride) present in DMSO required to inhibit Plasmodium berghei N/13 infected mice (Mus musculus) administered subcutaneously; type: functional; settings: sc, read-out: ID50 (the source's name); outline: as §2
Plasmodium berghei = test: In vivo 50% inhibition of parasitaemia in Plasmodium berghei infected mice (Mus musculus) by oral dose; type: functional; settings: read-out: ID50 (the source's name)
Outline: (§3)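 P. berghei-infected MF1 mice (2×10^7 parasitized erythrocytes iv). Drug in Water for Injections BP/DMSO (98:2) at 65 and 199 μM in drinking water, ad libitum; daily volume drunk measured to calculate dose. Parasitemia on Leishman-stained tail smears at 72 h, 4–8 mice per group. ID50 is 50% inhibition versus vehicle-treated mice.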

[6] = Dose (dihydrochloride) present in DMSO required to inhibit Plasmodium berghei NY infected mice (Mus musculus) administered intraperitoneally; type: functional; settings: ip, read-out: ID50 (the source's name)
Outline: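 MF1 mice infected iv with 2×10^7 P. berghei NY parasitized erythrocytes. Dosing ip, five injections over 72 h, in Water for Injections BP/DMSO (96:4). Parasitemia counted on Leishman-stained tail smears at 72 h, groups of 4–8 mice. ID50 derived from 2–8 dose levels relative to vehicle-treated controls.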

[7] = Binding constant dissolved in DMSO against hematin receptor at pH 7.4 (HEPES Buffer) upon incubation at 23 degree C; outline: as §1
[8] = Dose of the compound (hydrochloride) required to inhibit Plasmodium berghei Plasmodium berghei N/13 parasitemia by 50%; type: functional; settings: read-out: ID50 (the source's name); outline: as §3
[9] = Dose present in DMSO required to inhibit Plasmodium berghei N/13 infected mice (Mus musculus) administered subcutaneously 3-4 hr after infection on day 1 and then twice daily on days 2 and 3; type: functional; settings: sc, read-out: ID50 (the source's name); outline: as §2

`CCN(CC)CCCC(C)Nc1ccnc2cc(Cl)ccc12` (stereo not given) [CHLOROQUINE] gave a Log K [1] of 5.4, a Log K [2] of 5.3 and an IC50 (Plasmodium falciparum) of 230 nM. It also gave an ED50 [3] of 8.3 µmol/kg and a Log K [4] of 5.4.
`Clc1ccc2c(Nc3cccc(Nc4ccnc5cc(Cl)ccc45)c3)ccnc2c1` [METAQUINE] showed an ED50 [5] of 2.9 µmol/kg, a Log K [1] of 5.4 and an ED50 (Plasmodium berghei) of 25 µmol/kg. The ED50 [6] was 3.2 µmol/kg, the Log K [2] was 5.8 and the IC50 (Plasmodium falciparum) was 170 nM. The Log K [7] was 6.1, the ED50 [8] was 2.4 µmol/kg and the Log K [4] was 5.1. For the same molecule, the ED50 [9] was 1.5 µmol/kg.
